Measurements from article PMC9016771 (ACS chemical neuroscience, 2021).
Read-outs that look alike come from different tables or passages of the source.

Tests used:
[1] = molecular target: hCB2 (Homo sapiens, UniProt P34972); experiment: Radioligand binding; conditions: hCB2-HEK membranes
[2] = molecular target: rCB1 (Rattus norvegicus, UniProt P20272); experiment: Radioligand binding; conditions: for Ki: cis photoisomer (irradiated with 366 nm UV light), rat brain membranes, 0.6 nM [3H]CP55940; for CB1 trans/cis ratio: ratio Ki(trans)/Ki(cis) at CB1
Sequence of rCB1 (P20272 whole entry): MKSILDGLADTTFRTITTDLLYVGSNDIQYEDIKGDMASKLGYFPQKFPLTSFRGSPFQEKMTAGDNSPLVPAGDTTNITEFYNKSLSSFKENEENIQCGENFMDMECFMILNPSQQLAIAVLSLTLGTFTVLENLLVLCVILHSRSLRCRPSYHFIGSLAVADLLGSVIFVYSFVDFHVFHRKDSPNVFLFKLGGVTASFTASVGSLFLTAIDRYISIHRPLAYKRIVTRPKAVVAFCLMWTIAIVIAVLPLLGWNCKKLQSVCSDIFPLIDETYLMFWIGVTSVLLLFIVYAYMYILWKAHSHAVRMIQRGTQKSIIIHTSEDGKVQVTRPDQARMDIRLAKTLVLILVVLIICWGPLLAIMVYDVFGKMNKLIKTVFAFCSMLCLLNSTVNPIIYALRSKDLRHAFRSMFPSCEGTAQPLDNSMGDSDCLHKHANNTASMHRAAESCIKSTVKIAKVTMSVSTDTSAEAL

[3] = assay type: physicochemical; conditions: for cis form at photostationary state: UV light at 366 nm, quantified by HPLC
Outline: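 Photostationary states measured by UV/vis spectroscopy in 10 mm path cuvettes. Cis form produced by 366 nm irradiation; trans form by 454 nm blue light. HPLC chromatograms track isomer distribution at each stationary state. Repeated switching cycles check for photofatigue. Thermal stability of the cis form followed over >3 h in buffer pH 7.4 at 37 °C.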

[4] = molecular target: hCB1 (Homo sapiens, UniProt P21554); assay type: cell-based
Sequence of hCB1 (P21554 whole entry): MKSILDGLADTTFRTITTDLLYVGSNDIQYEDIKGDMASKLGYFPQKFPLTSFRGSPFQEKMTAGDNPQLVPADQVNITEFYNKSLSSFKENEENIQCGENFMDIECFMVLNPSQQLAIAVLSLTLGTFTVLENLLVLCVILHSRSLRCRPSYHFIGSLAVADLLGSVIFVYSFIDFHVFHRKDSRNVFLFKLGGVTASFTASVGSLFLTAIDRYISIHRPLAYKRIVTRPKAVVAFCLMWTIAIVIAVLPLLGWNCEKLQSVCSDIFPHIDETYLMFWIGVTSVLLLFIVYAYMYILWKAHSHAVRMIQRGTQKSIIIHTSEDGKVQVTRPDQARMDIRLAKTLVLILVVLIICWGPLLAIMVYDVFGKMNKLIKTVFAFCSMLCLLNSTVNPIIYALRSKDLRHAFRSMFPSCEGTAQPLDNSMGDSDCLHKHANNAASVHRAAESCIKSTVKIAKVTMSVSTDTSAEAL
Outline: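 CHO-K1 cells express hCB1 coupled through Gαq16, so receptor activation gives intracellular calcium mobilization. Calcium flux is monitored with calcium-5 fluorescent dye on an automated fluorescence plate reader. Antagonist apparent affinity (Ke) is derived from the functional response.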

Sequence of hCB2 (P34972 whole entry): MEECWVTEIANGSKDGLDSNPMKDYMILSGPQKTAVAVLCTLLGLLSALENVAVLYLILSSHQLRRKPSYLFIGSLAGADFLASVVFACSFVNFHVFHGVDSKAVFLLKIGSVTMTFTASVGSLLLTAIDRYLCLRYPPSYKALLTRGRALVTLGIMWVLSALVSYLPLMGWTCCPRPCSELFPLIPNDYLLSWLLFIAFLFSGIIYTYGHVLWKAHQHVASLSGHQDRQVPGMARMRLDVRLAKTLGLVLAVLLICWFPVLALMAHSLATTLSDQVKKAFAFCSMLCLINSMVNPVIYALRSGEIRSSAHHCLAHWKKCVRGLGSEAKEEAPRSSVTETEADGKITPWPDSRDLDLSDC

| SMILES | [3H]CP55950 displ at 10 μM (CB2) ([1]; cis photoisomer (366 nm)) | [3H]CP55950 displ at 10 μM (CB2) ([1]; trans photoisomer (454 nm)) | Ki ([2]; CB1 (Ki ± SD)) | CB1 trans/cis ratio [2] | cis form at photostationary state [3] | reversal in the photoconversion ([3]; after being stored in the dark for 2 h) | Kb [4] | thermal stability ([3]; buffer pH 7.4, 37 °C) | Ki ([2]; read-out: CB1 (Ki ± SD)) | [3H]CP55950 displ at 10 μM (CB2) ([1]; reference compound, no photoisomer) |
| --- | --- | --- | --- | --- | --- | --- | --- | --- | --- | --- |
| Cc1c(C(=O)NN2CCCCC2)nn(-c2ccc(Cl)cc2Cl)c1/N=N/c1ccccc1 [9a, 1-(2,4-Dichlorophenyl)-4-methyl-5-[(E)-2-phenyldiazen-1-yl]-N-(piperidin-1-yl)-1H-pyrazole-3-carboxamide] | 14% | 51% | 0.461 ± 0.337 µM | 1.0 | – | – | – | – | – | – |
| Cc1c(C(=O)NN2CCCCC2)nn(-c2ccc(Cl)cc2Cl)c1/N=N/c1cccc(Cl)c1Cl [9b, 1-(2,4-Dichlorophenyl)-4-methyl-5-[(E)-2-(2,3-dichlorophenyl)diazen-1-yl]-N-(piperidin-1-yl)-1H-pyrazole-3-carboxamide] | 61% | 81% | 0.716 ± 0.026 µM | 0.83 | approximately 50% | – | – | – | – | – |
| Cc1c(C(=O)NN2CCCCC2)nn(-c2ccc(Cl)cc2Cl)c1/N=N/c1ccc(Cl)cc1Cl [9c, 1-(2,4-Dichlorophenyl)-5-[(E)-2-(2,4-dichlorophenyl)diazen-1-yl]-4-methyl-N-(piperidin-1-yl)-1H-pyrazole-3-carboxamide] | 55% | 62% | 0.358 ± 0.062 µM | 1.11 | approximately 50% | 45% | – | – | – | – |
| Cc1ccccc1/N=N/c1c(C)c(C(=O)NN2CCCCC2)nn1-c1ccc(Cl)cc1Cl [9d, 1-(2,4-Dichlorophenyl)-4-methyl-5-[(1E)-2-(2-methylphenyl)diazen-1-yl]-N-(piperidin-1-yl)pyrazole-3-carboxamide] | 45% | 68% | 0.384 ± 0.04 µM | 0.76 | – | – | – | – | – | – |
| Cc1cccc(/N=N/c2c(C)c(C(=O)NN3CCCCC3)nn2-c2ccc(Cl)cc2Cl)c1 [9e, 1-(2,4-Dichlorophenyl)-4-methyl-5-[(1E)-2-(3-methylphenyl)diazen-1-yl]-N-(piperidin-1-yl)-1H-pyrazole-3-carboxamide] | 46% | 65% | 0.679 ± 0.16 µM | 0.60 | – | – | – | – | – | – |
| Cc1c(/N=N/c2ccccc2)nn(-c2ccc(Cl)cc2Cl)c1-c1ccc(Cl)cc1 [14a, 5-(4-Chlorophenyl)-1-(2,4-dichlorophenyl)-4-methyl-3-[(E)-2-phenyldiazen-1-yl]-1H-pyrazole] | 21% | <10% | 0.249 ± 0.155 µM | 2.16 | – | – | – | – | – | – |
| Cc1c(/N=N/c2cccc(Cl)c2Cl)nn(-c2ccc(Cl)cc2Cl)c1-c1ccc(Cl)cc1 [14b, 5-(4-Chlorophenyl)-1-(2,4-dichlorophenyl)-3-[(E)-2-(2,3-dichlorophenyl)diazen-1-yl]-4-methyl-1H-pyrazole] | 60% | 31% | 0.195 ± 0.063 µM | – | approximately 50% | – | – | – | – | – |
| Cc1c(C(=O)NCc2ccc(/N=N/c3ccccc3)cc2)nn(-c2ccc(Cl)cc2Cl)c1-c1ccc(Cl)cc1 [16a, 5-(4-Chlorophenyl)-1-(2,4-dichlorophenyl)-4-methyl-N-((4-[(1E)-2-phenyldiazen-1-yl]phenyl)methyl)-1H-pyrazole-3-carboxamide] | <10% | <10% | 0.029 ± 0.0028 µM | – | – | – | ~0.0853 µM | > 3 h | – | – |
| Cc1c(C(=O)NCc2cccc(/N=N/c3ccccc3)c2)nn(-c2ccc(Cl)cc2Cl)c1-c1ccc(Cl)cc1 [16b, 5-(4-Chlorophenyl)-1-(2,4-dichlorophenyl)-4-methyl-N-((3-[(1E)-2-phenyldiazen-1-yl]phenyl)methyl)pyrazole-3-carboxamide] | <10% | 14% | – | 1.23 | – | – | – | – | 0.311 ± 0.196 µM | – |
| Cc1c(C(=O)NCc2ccccc2/N=N/c2ccccc2)nn(-c2ccc(Cl)cc2Cl)c1-c1ccc(Cl)cc1 [16c, 5-(4-Chlorophenyl)-1-(2,4-dichlorophenyl)-4-methyl-N-((2-[(1E)-2-phenyldiazen-1-yl]phenyl)methyl)-1H-pyrazole-3-carboxamide] | 14% | 46% | – | 1.58 | – | – | – | – | 0.142 ± 0.028 µM | – |
| Cc1c(C(=O)NCc2ccc(/N=N/c3ccc4c(c3)COC4)cc2)nn(-c2ccc(Cl)cc2Cl)c1-c1ccc(Cl)cc1 [16d, 5-(4-Chlorophenyl)-1-(2,4-dichlorophenyl)-N-((4-[(1E)-2-(1,3-dihydro-2-benzofuran-5-yl)diazen-1-yl]phenyl)methyl)-4-methyl-1H-pyrazole-3-carboxamide] | <10% | 32% | 0.221 ± 0.109 µM | 2.72 | – | – | – | – | – | – |
| Cc1c(C(=O)NN2CCCCC2)nn(-c2ccc(Cl)cc2Cl)c1-c1ccc(Cl)cc1 [rimonabant, reference compound] | – | – | – | – | – | – | – | – | – | <10% |
